Three compounds from ChEMBL document CHEMBL4270630 can be followed below.

Data set [1] deals with Influenza A virus. Put plainly: Antiviral activity against Influenza A virus A/PR/8/34(H1N1) infected in MDCK cells assessed as reduction in virus-induced cytopathic effect after 3 days by microscopic method. Format: functional, organism-based, A/Puerto Rico/8/1934(H1N1). To be noted: Influenza A virus, A/Puerto Rico/8/1934(H1N1), MDCK, 72 h. The method in brief:
(§1)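 Semi-confluent MDCK cells were infected at an MOI of 0.0004 PFU/cell in Ultra-MDCK infection medium with 2 μg/mL TPCK-trypsin, together with compounds. After 3 days at 35 °C, CPE was scored by microscopy and confirmed by MTS formazan viability. EC50 is the concentration giving 50% inhibition of virus-induced CPE. Values are means of two to five independent tests.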

Data set [2] concerns Influenza A virus. Nature of the data set: Antiviral activity against Influenza A virus A/PR/8/34(H1N1) infected in MDCK cells after 3 days by MTS assay. Format: functional, organism-based, A/Puerto Rico/8/1934(H1N1). To be noted: Influenza A virus, A/Puerto Rico/8/1934(H1N1), MDCK, 72 h. The method in brief:
as §1
(In general: Formazan colour is commonly taken as a measure of viable cells.)

Data set [3] deals with Influenza A virus. Put plainly: Antiviral activity against Influenza A virus A/Virginia/ATCC3/2009(H1N1pdm) infected in MDCK cells assessed as reduction in virus-induced cytopathic effect after 3 days by microscopic method. In kind it is functional, organism-based, Influenza A virus (A/Virginia/03/2009(H1N1)). The settings on record: 72 h. The method in brief: as §1
In general terms: Damage to the host cells serves as the signal in cytopathic effect assays.

Data set [4] deals with Influenza A virus. Nature of the data set: Antiviral activity against Influenza A virus A/Virginia/ATCC3/2009(H1N1pdm) infected in MDCK cells after 3 days by MTS assay. To be noted: 72 h. In kind it is functional, organism-based, Influenza A virus (A/Virginia/03/2009(H1N1)). The method in brief: as §1
Data set [5] concerns H3N2 subtype. Put plainly: Antiviral activity against Influenza A virus A/HK/7/87(H3N2) infected in MDCK cells assessed as reduction in virus-induced cytopathic effect after 3 days by microscopic method. In kind it is functional, organism-based. The settings on record: A/Hong Kong/7/1987(H3N2), 72 h. In short, it runs like this:
as §1

Data set [6] relates to H3N2 subtype. Nature of the data set: Antiviral activity against Influenza A virus A/HK/7/87(H3N2) infected in MDCK cells after 3 days by MTS assay. The settings on record: A/Hong Kong/7/1987(H3N2), 72 h. In kind it is functional, organism-based. The method in brief: as §1
The subject of data set [7] is Influenza B virus. Nature of the data set: Antiviral activity against Influenza B virus B/Ned/537/05 infected in MDCK cells assessed as reduction in virus-induced cytopathic effect after 3 days by microscopic method. To be noted: B/Ned/537/05, MDCK, 72 h. In kind it is functional, organism-based. In short, it runs like this:
(§2)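 Semi-confluent MDCK cells were infected at an MOI of 0.0004 PFU/cell in Ultra-MDCK infection medium with 2 μg/mL TPCK-trypsin, together with compounds. After 3 days at 35 °C, CPE was scored by microscopy and confirmed by MTS formazan viability. Values are means of two to five independent tests.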

For data set [8], the system named is Influenza B virus. Nature of the data set: Antiviral activity against Influenza B virus B/Ned/537/05 infected in MDCK cells after 3 days by MTS assay. In kind it is functional, organism-based. To be noted: B/Ned/537/05, MDCK, 72 h. The method in brief:
as §2

Another data set relates to MDCK. Put plainly: Cytotoxicity against MDCK cells assessed as reduction in cell viability after 3 days by MTS assay. In kind it is cell-based, Canis lupus familiaris. To be noted: dog, mdck, 72 h.
Data set [9] is described as follows: Cytotoxicity against MDCK cells assessed as alteration in cell morphology after 3 days by microscopic method. To be noted: dog. In kind it is cell-based, Canis lupus familiaris. The method in brief:
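Mock-infected MDCK cells were treated with compounds in parallel with the antiviral assay, 3 days at 35 °C. MCC is the concentration causing minimal change in cell morphology by microscopy. CC50 is the 50% cytotoxic concentration by MTS formazan viability assay.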

In data set [10] the test system is Human coronavirus 229E. Nature of the data set: Antiviral activity against Human coronavirus 229E infected in HEL299 cells assessed as reduction in virus induced cytopathic effect after 5 days by microscopic method. In kind it is functional, organism-based. To be noted: HEL 299, 120 h. The method in brief:
(§3)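 Confluent HEL 299 cells in medium with 2% FCS were exposed to HCoV-229E (100 CCID50/well) together with compounds and held for 5 days at 35 °C. EC50 (CPE reduction) and MCC (minimal morphology change) were determined by microscopy. SI is MCC/EC50.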

The nature of data set [11]: Cytotoxicity against HEL299 cells assessed as changes in cell morphology after 5 days by microscopic method. The settings on record: human. In kind it is cell-based, HEL 299. The method in brief: as §3
The subject of data set [12] is Human coronavirus 229E. Nature of the data set: Antiviral activity against Human coronavirus 229E infected in human A549 cells assessed as reduction in virus RNA level after 3 days by qRT-PCR method. Format: functional. The settings on record: A549, 72 h. In short, it runs like this:
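Confluent A549 cells were infected with HCoV-229E in 2% FCS medium with compounds present. The inoculum was removed at 1 h and compounds were kept on at 35 °C. Supernatants were harvested at day 3, lysed at 75 °C for 10 min, and viral genome copies counted by one-step qRT-PCR.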

The nature of data set [13]: Cytotoxicity against human A549 cells assessed as changes in cell morphology after 3 days by microscopic method. Format: cell-based. In short, it runs like this: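 Mock-infected A549 cells were incubated with compounds for 3 days. MCC is the concentration causing minimal change in cell morphology by microscopy.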

What is called EC50 is the concentration giving half of the maximal effect. As usually defined, the CC50 is the concentration at which the toxic effect on the cells reaches its halfway point. The EC90 is the concentration at which the effect reaches the 90% level. Broadly, the EC99 is the point of the concentration-response curve where the effect stands at 99%. Take `CCCCCCSC1=C(SCCCCCC)C(=O)N(CCOCCOCCOCCOCc2cn(C3C(=O)N[C@@H]4Cc5ccc(c(Cl)c5)Oc5cc6cc(c5O)Oc5ccc(cc5Cl)[C@@H](O[C@@H]5O[C@H](CO)[C@@H](O)[C@H](O)[C@H]5NC(C)=O)[C@H]5NC(=O)[C@H](NC(O)[C@@H]6NC(=O)[C@@H](NC4=O)c4cc(O)cc(c4)Oc4cc3ccc4O)c3ccc(O)c(c3)-c3c(O)cc(O)cc3[C@H](C(=O)O)NC5=O)nn2)C1=O` (stereo not given in full): the EC50 in the data set on Influenza A virus [1] stood at 2 µM; in the data set on Influenza A virus [2] it was 3.5 µM; in the data set on Influenza A virus [3], 2.7 µM; with Influenza A virus [4] it was 6 µM; in the data set with H3N2 subtype [5] it was 2 µM; in the data set with H3N2 subtype [6] it was 2.9 µM. Also, the EC50 in the data set with Influenza B virus [7] came out at 1.8 µM; in the data set with Influenza B virus [8] it was 3.6 µM; in the data set with Human coronavirus 229E [10], 5.4 µM. Further, the CC50 with MDCK was determined as 65 µM. Moreover, the results for the MCC at 72 h in data set [9] and in data set [13] were 20 µM and more than 50 µM, respectively. Moreover, in data set [11], the MCC at 120 h is not below 20 µM. Further, in the data set on Human coronavirus 229E [12], the EC90 came to 7.6 µM. Also, the EC99 with Human coronavirus 229E [12] was determined as 21 µM.
As for `CCCCCCSC1=C(SCCCCCC)C(=O)N(Cc2cn(C3C(=O)N[C@@H]4Cc5ccc(c(Cl)c5)Oc5cc6cc(c5O)Oc5ccc(cc5Cl)[C@@H](O[C@@H]5O[C@H](CO)[C@@H](O)[C@H](O)[C@H]5NC(C)=O)[C@H]5NC(=O)[C@H](NC(O)[C@@H]6NC(=O)[C@@H](NC4=O)c4cc(O)cc(c4)Oc4cc3ccc4O)c3ccc(O)c(c3)-c3c(O)cc(O)cc3[C@H](C(=O)O)NC5=O)nn2)C1=O` (stereo not given in full), the EC50 is 3.1 µM in the data set on Influenza A virus [1]; more than 100 µM with Influenza A virus [2]; 4 µM in the data set with Influenza A virus [3]; 2.9 µM in the data set with Influenza A virus [4]; 1.9 µM in the data set with H3N2 subtype [5]; 1.9 µM in the data set with H3N2 subtype [6]. Further, the EC50 turned out to be 2.3 µM in the data set with Influenza B virus [7], 2.7 µM with Influenza B virus [8] and 8.9 µM with Human coronavirus 229E [10]. In addition, the half-maximal cytotoxic concentration (CC50) with MDCK amounted to 12 µM. Further, the values for the MCC at 72 h in data set [9] and in [13] were not below 4 µM and not below 50 µM, respectively. In addition, the MCC at 120 h in [11] is not below 20 µM. For the same compound, the EC90 in the data set with Human coronavirus 229E [12] was 6.4 µM. Further, the EC99 in the data set with Human coronavirus 229E [12] is 9.5 µM.
As to `CCCCCCSC1=C(SCCCCCC)C(=O)N([C@H]2C(=O)N[C@@H]3Cc4ccc(c(Cl)c4)Oc4cc5cc(c4O)Oc4ccc(cc4Cl)[C@@H](O[C@@H]4O[C@H](CO)[C@@H](O)[C@H](O)[C@H]4NC(C)=O)[C@H]4NC(=O)[C@H](NC(O)[C@@H]5NC(=O)[C@@H](NC3=O)c3cc(O)cc(c3)Oc3cc2ccc3O)c2ccc(O)c(c2)-c2c(O)cc(O)cc2[C@H](C(=O)O)NC4=O)C1=O` (stereo not given in full), the EC50 in the data set on Influenza A virus [1], in the data set with Influenza A virus [2], with Influenza A virus [3], in the data set with Influenza A virus [4], in the data set on H3N2 subtype [5] and in the data set with H3N2 subtype [6] was more than 100 µM throughout. Moreover, the EC50 in the data set with Influenza B virus [7] is more than 100 µM; with Influenza B virus [8], more than 100 µM; in the data set on Human coronavirus 229E [10] it was 5.4 µM. In the data set on MDCK, the half-maximal cytotoxic concentration (CC50) was determined as 9.8 µM. Moreover, the MCC at 72 h in data set [9] amounted to 4 µM; in [13], 50 µM. Besides, the MCC at 120 h in data set [11] was not below 20 µM. Moreover, the EC90 with Human coronavirus 229E [12] amounted to 5.8 µM. Moreover, the EC99 with Human coronavirus 229E [12] was 9.4 µM.
